{
  "source": "ChEMBL document CHEMBL5705890",
  "about": "“Antitumor activity of an allosteric inhibitor of centromere-associated protein-E” (Proc Natl Acad Sci U S A, 2010)",
  "format_in_all_cases": "functional",
  "key": {"[1]": {"test_system": "A101D", "assay": "Anticancer activity against human A101D cells assessed as cell growth inhibition measured after 72 hrs by DAPI staining based analysis", "procedure,_shortened": "(§1)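 Cells were seeded and, after 24 h, DNA content was read as T0. Cells were then exposed to varying drug concentrations for a further 72 h (T72). Fixed cells were DAPI-stained and DNA content measured by automated imaging. T72 values were normalized to T0. GI50 is the concentration giving 50% growth inhibition between T0 and Ymax, obtained by curve fitting.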"}, "[2]": {"test_system": "BC-3", "assay": "Anticancer activity against human BC-3 cells assessed as cell growth inhibition measured after 72 hrs by DAPI staining based analysis", "procedure,_shortened": "as §1"}, "[3]": {"test_system": "C-33-A", "assay": "Anticancer activity against human C-33-A cells assessed as cell growth inhibition measured after 72 hrs by DAPI staining based analysis", "procedure,_shortened": "(§2)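 Cells were seeded, and DNA content at 24 h after seeding (T0) was read by imaging of fixed, DAPI-stained cells. Cells were then exposed to a range of drug concentrations for a further 72 h (T72) and DNA content was read again. T72 values were normalized to T0, and GI50 was taken from curve fits as the concentration giving 50% growth inhibition relative to T0 and Ymax.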"}, "[4]": {"test_system": "CAL-27", "assay": "Anticancer activity against human CAL-27 cells assessed as cell growth inhibition measured after 72 hrs by DAPI staining based analysis", "procedure,_shortened": "as §2"}, "[5]": {"test_system": "CAL-62", "assay": "Anticancer activity against human CAL-62 cells assessed as cell growth inhibition measured after 72 hrs by DAPI staining based analysis", "procedure,_shortened": "as §2"}, "[6]": {"test_system": "HCT-15", "assay": "Anticancer activity against human HCT-15 cells assessed as cell growth inhibition measured after 72 hrs by DAPI staining based analysis"}, "[7]": {"test_system": "LNCaP", "assay": "Anticancer activity against human LNCaP cells assessed as cell growth inhibition measured after 72 hrs by DAPI staining based analysis"}, "[8]": {"test_system": "MDA-MB-231", "assay": "Anticancer activity against human MDA-MB-231 cells assessed as cell growth inhibition measured after 72 hrs by DAPI staining based analysis"}, "[9]": {"assay": "Anticancer activity against human MT-3 cells assessed as cell growth inhibition measured after 72 hrs by DAPI staining based analysis"}, "[10]": {"test_system": "MX1", "assay": "Anticancer activity against human MX1 cells assessed as cell growth inhibition measured after 72 hrs by DAPI staining based analysis"}, "[11]": {"test_system": "NCI/ADR-RES", "assay": "Anticancer activity against human NCI/ADR-RES cells assessed as cell growth inhibition measured after 72 hrs by DAPI staining based analysis"}, "[12]": {"test_system": "SNU-475", "assay": "Anticancer activity against human SNU-475 cells assessed as cell growth inhibition measured after 72 hrs by DAPI staining based analysis"}, "[13]": {"test_system": "SW48", "assay": "Anticancer activity against human SW48 cells assessed as cell growth inhibition measured after 72 hrs by DAPI staining based analysis"}, "[14]": {"test_system": "TK-10", "assay": "Anticancer activity against human TK-10 cells assessed as cell growth inhibition measured after 72 hrs by DAPI staining based analysis"}, "[15]": {"test_system": "YAPC", "assay": "Anticancer activity against human YAPC cells assessed as cell growth inhibition measured after 72 hrs by DAPI staining based analysis"}, "[16]": {"test_system": "5637", "assay": "Anticancer activity against human 5637 cells assessed as cell doubling measured for 72 hrs by DAPI staining based analysis"}, "[17]": {"test_system": "A 172", "assay": "Anticancer activity against human A-172 cells assessed as cell doubling measured for 72 hrs by DAPI staining based analysis"}, "[18]": {"test_system": "AN3-CA", "assay": "Anticancer activity against human AN3-CA cells assessed as cell doubling measured for 72 hrs by DAPI staining based analysis"}, "[19]": {"test_system": "C-4-II", "assay": "Anticancer activity against human C-4-II cells assessed as cell doubling measured for 72 hrs by DAPI staining based analysis"}, "[20]": {"test_system": "CAL-27", "assay": "Anticancer activity against human CAL-27 cells assessed as cell doubling measured for 72 hrs by DAPI staining based analysis"}, "[21]": {"test_system": "CESS", "assay": "Anticancer activity against human CESS cells assessed as cell doubling measured for 72 hrs by DAPI staining based analysis"}, "[22]": {"test_system": "COLO-320-HSR", "assay": "Anticancer activity against human COLO 320HSR cells assessed as cell doubling measured for 72 hrs by DAPI staining based analysis"}, "[23]": {"test_system": "DU-4475", "assay": "Anticancer activity against human DU-4475 cells assessed as cell doubling measured for 72 hrs by DAPI staining based analysis"}, "[24]": {"test_system": "K562", "assay": "Anticancer activity against human K562 cells assessed as cell doubling measured for 72 hrs by DAPI staining based analysis"}, "[25]": {"test_system": "LS-1034", "assay": "Anticancer activity against human LS1034 cells assessed as cell doubling measured for 72 hrs by DAPI staining based analysis"}, "[26]": {"test_system": "MCF-10A", "assay": "Anticancer activity against human MCF-10A cells assessed as cell doubling measured for 72 hrs by DAPI staining based analysis"}, "[27]": {"test_system": "NCI-H2171", "assay": "Anticancer activity against human NCI-H2171 cells assessed as cell doubling measured for 72 hrs by DAPI staining based analysis"}, "[28]": {"test_system": "NCI-H520", "assay": "Anticancer activity against human NCI-H520 cells assessed as cell doubling measured for 72 hrs by DAPI staining based analysis"}, "[29]": {"test_system": "RXF 393", "assay": "Anticancer activity against human RXF 393 cells assessed as cell doubling measured for 72 hrs by DAPI staining based analysis"}, "[30]": {"assay": "Anticancer activity against human UM-SCC-12 cells assessed as cell doubling measured for 72 hrs by DAPI staining based analysis"}, "[31]": {"test_system": "SF-268", "assay": "Anticancer activity against human SF-268 cells assessed as cell doubling measured for 72 hrs by DAPI staining based analysis"}, "[32]": {"test_system": "SNU-475", "assay": "Anticancer activity against human SNU-475 cells assessed as cell doubling measured for 72 hrs by DAPI staining based analysis"}, "[33]": {"test_system": "SW1990", "assay": "Anticancer activity against human SW1990 cells assessed as cell doubling measured for 72 hrs by DAPI staining based analysis"}, "[34]": {"test_system": "SW-620", "assay": "Anticancer activity against human SW620 cells assessed as cell doubling measured for 72 hrs by DAPI staining based analysis"}, "[35]": {"test_system": "SW780", "assay": "Anticancer activity against human SW780 cells assessed as cell doubling measured for 72 hrs by DAPI staining based analysis"}, "[36]": {"test_system": "SW 962", "assay": "Anticancer activity against human SW 962 cells assessed as cell doubling measured for 72 hrs by DAPI staining based analysis"}, "[37]": {"test_system": "T47D", "assay": "Anticancer activity against human T47D cells assessed as cell doubling measured for 72 hrs by DAPI staining based analysis"}, "[38]": {"test_system": "WiDr", "assay": "Anticancer activity against human WiDr cells assessed as cell doubling measured for 72 hrs by DAPI staining based analysis"}, "[39]": {"test_system": "YAPC", "assay": "Anticancer activity against human YAPC cells assessed as cell doubling measured for 72 hrs by DAPI staining based analysis"}, "[40]": {"test_system": "SK-OV-3", "assay": "Antitumor activity against human SK-OV-3 cells in xenograft model assessed as difference between median time to endpoint time of treated versus control group at 62.5 mg/kg"}, "[41]": {"test_system": "HT-29", "assay": "Antitumor activity against human HT-29 cells in xenograft model assessed as tumor growth delay at 62.5 mg/kg relative to control"}, "[42]": {"test_system": "NCI-H1299", "assay": "Antitumor activity against human NCI-H1299 cells in xenograft model assessed as tumor growth delay at 125 mg/kg relative to control"}, "[43]": {"test_system": "MX1", "assay": "Antitumor activity against human MX1 cells in xenograft model assessed as tumor growth delay at 125 mg/kg relative to control"}},
  "data": [
    {"compound": "CC(C)Oc1ccc(C(=O)N[C@H](CNC(=O)CN(C)C)Cc2ccc(-c3cn4cccc([C@H](C)O)c4n3)cc2)cc1Cl", "note": "[GSK-923295A]", "values": [
      {"measurement": "GI50", "setting": "[1]", "value": 17, "unit": "nM"},
      {"measurement": "GI50", "setting": "[2]", "value": 88, "unit": "nM"},
      {"measurement": "GI50", "setting": "[3]", "value": 47, "unit": "nM"},
      {"measurement": "GI50", "setting": "[4]", "value": 47, "unit": "nM"},
      {"measurement": "GI50", "setting": "[5]", "value": 30, "unit": "nM"},
      {"measurement": "GI50", "setting": "[6]", "value": 151, "unit": "nM"},
      {"measurement": "GI50", "setting": "[7]", "value": 76, "unit": "nM"},
      {"measurement": "GI50", "setting": "[8]", "value": 5020, "unit": "nM"},
      {"measurement": "GI50", "setting": "[9]", "value": 41, "unit": "nM"},
      {"measurement": "GI50", "setting": "[10]", "value": 30, "unit": "nM"},
      {"measurement": "GI50", "setting": "[11]", "value": 3960, "unit": "nM"},
      {"measurement": "GI50", "setting": "[12]", "value": 26, "unit": "nM"},
      {"measurement": "GI50", "setting": "[13]", "value": 25, "unit": "nM"},
      {"measurement": "GI50", "setting": "[14]", "value": 49, "unit": "nM"},
      {"measurement": "GI50", "setting": "[15]", "value": 59, "unit": "nM"},
      {"measurement": "Activity", "setting": "[16]", "value": 1.43},
      {"measurement": "Activity", "setting": "[17]", "value": 1.84},
      {"measurement": "Activity", "setting": "[18]", "value": 1.74},
      {"measurement": "Activity", "setting": "[19]", "value": 2.42},
      {"measurement": "Activity", "setting": "[20]", "value": 2.55},
      {"measurement": "Activity", "setting": "[21]", "value": 1.39},
      {"measurement": "Activity", "setting": "[22]", "value": 3.25},
      {"measurement": "Activity", "setting": "[23]", "value": 2.05},
      {"measurement": "Activity", "setting": "[24]", "value": 3.52},
      {"measurement": "Activity", "setting": "[25]", "value": 1.73},
      {"measurement": "Activity", "setting": "[26]", "value": 3.87},
      {"measurement": "Activity", "setting": "[27]", "value": 1.39},
      {"measurement": "Activity", "setting": "[28]", "value": 2.15},
      {"measurement": "Activity", "setting": "[29]", "value": 1.2},
      {"measurement": "Activity", "setting": "[30]", "value": 1.78},
      {"measurement": "Activity", "setting": "[31]", "value": 2.13},
      {"measurement": "Activity", "setting": "[32]", "value": 1.8},
      {"measurement": "Activity", "setting": "[33]", "value": 1.88},
      {"measurement": "Activity", "setting": "[34]", "value": 2.91},
      {"measurement": "Activity", "setting": "[35]", "value": 2.73},
      {"measurement": "Activity", "setting": "[36]", "value": 2.46},
      {"measurement": "Activity", "setting": "[37]", "value": 1.44},
      {"measurement": "Activity", "setting": "[38]", "value": 3.05},
      {"measurement": "Activity", "setting": "[39]", "value": 2.14},
      {"measurement": "Time", "setting": "[40]", "value": 71.6, "unit": "days"},
      {"measurement": "Activity", "setting": "[41]", "value": 6, "unit": "%"},
      {"measurement": "Activity", "setting": "[42]", "value": 76, "unit": "%"},
      {"measurement": "Activity", "setting": "[43]", "value": 26, "unit": "%"}
    ]}
  ]
}
